Assay results as given in ChEMBL document CHEMBL4837261, “Optimization of TopoIV Potency, ADMET Properties, and hERG Inhibition of 5-Amino-1,3-dioxane-Linked Novel Bacterial Topoisomerase Inhibitors: Identification of a Lead with In Vivo Efficacy against MRSA” (J Med Chem, 2021).
pIC50: −log10 of the molar value. Converted amounts (≈) assume the structure as drawn. The source made the active and inactive calls. The rule behind the calls is not given here.

How the values were obtained:
[1] = Metabolic stability in CD1 mouse liver microsomes assessed as half life at 2 uM measured up to 120 mins by LC-MS/MS analysis; assay type: ADME, Microsome
[2] = Metabolic stability in CD1 mouse liver microsomes assessed as intrinsic clearance at 2 uM measured up to 120 mins by LC-MS/MS analysis; assay type: ADME, Microsome; conditions: 2 h
Staphylococcus aureus [3] = assay: Selectivity ratio of IC50 for inhibition of Staphylococcus aureus Gyrase D83N mutant to IC50 for inhibition of Staphylococcus aureus Gyrase
Summary of the method: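 Ratio of two IC50s: the IC50 from the D83N mutant gyrase supercoiling assay (commercial kit) divided by the IC50 from the gel-based wild-type S. aureus gyrase supercoiling assay.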

Staphylococcus aureus [4] = assay: Antibacterial activity against Staphylococcus aureus 3527 by CLSI method; assay type: functional
Staphylococcus aureus [5] = assay: Selectivity index, ratio of IC50 for inhibition of Staphylococcus aureus topoisomerase IV decatenation activity to IC50 for inhibition of Staphylococcus aureus DNA gyrase supercoiling activity
Summary of the method: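 Both IC50s were measured in gel-based assays with S. aureus enzymes: supercoiling inhibition for DNA gyrase and decatenation inhibition for TopoIV. The ratio is TopoIV IC50 divided by gyrase IC50.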

DNA gyrase [6] = target: DNA gyrase (Staphylococcus aureus, UniProt P0A0K8+P20831, D83N); assay: Inhibition of Staphylococcus aureus DNA Gyrase D83N mutant assessed as reduction in supercoiling pBR322 DNA by measuring relaxation by bromophenol blue staining based TAE gel method
Topoisomerase IV = Topoisomerase IV (Staphylococcus aureus, UniProt P0C1S7+P0C1U9); assay: Inhibition of Staphylococcus aureus topoisomerase IV decatenation activity using kDNA as substrate by ethidium bromide/bromophenol blue staining based agarose gel electrophoresis analysis; assay type: protein-complex assay
DNA gyrase [7] = target: DNA gyrase (Staphylococcus aureus, UniProt P0A0K8+P20831); assay: Inhibition of Staphylococcus aureus Gyrase supercoiling activity assessed as reduction in supercoiling pBR322 DNA by measuring relaxation by bromophenol blue staining based TAE gel method; assay type: protein-complex assay
Staphylococcus aureus [8] = assay: Antibacterial activity against Staphylococcus aureus harbouring GyrA D83N mutant by CLSI method; assay type: functional
Staphylococcus aureus [9] = assay: Antibacterial activity against Staphylococcus aureus ATCC 29213 by CLSI method; assay type: functional
Staphylococcus aureus [10] = assay: Antibacterial activity against methicillin-resistant Staphylococcus aureus USA300 by CLSI method; assay type: functional
Staphylococcus aureus [11] = assay: Antibacterial activity against cystic fibrosis isolate Staphylococcus aureus by CLSI method; assay type: functional
K562 = assay: Growth inhibition of log-phase human K562 cells incubated for 48 hrs by NBTI cell counting analysis; assay type: functional, cell-based; conditions: for pIC50: Homo sapiens, K562, 48 h, read-out: IC50
[12] = Growth inhibition of human K/VP.5 cells incubated for 48 hrs by NBTI cell counting analysis; assay type: functional; conditions: K562, 48 h
Enterococcus sp. = assay: Antibacterial activity against Enterococcus sp. by CLSI method; assay type: functional
Bacillus anthracis = assay: Antibacterial activity against Bacillus anthracis by CLSI method; assay type: functional
Acinetobacter baumannii = assay: Antibacterial activity against Acinetobacter baumannii by CLSI method; assay type: functional
Streptococcus pneumoniae = assay: Antibacterial activity against Streptococcus pneumoniae by CLSI method; assay type: functional
Staphylococcus aureus [13] = assay: Antibacterial activity against Staphylococcus aureus by CLSI method; assay type: functional
Summary of the method: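 MICs were determined by broth microdilution per CLSI guidelines, in triplicate at minimum. Strains were S. aureus ATCC 29213, MRSA USA300 and a cystic fibrosis respiratory isolate, and ranges are given where seen.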

[14] = target: Voltage-gated inwardly rectifying potassium channel KCNH2 (Homo sapiens, UniProt Q12809); assay: Inhibition of human ERG
Summary of the method: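 hERG channel inhibition was measured on the IonWorks Barracuda automated patch system. IC50 came from eight-point concentration–response curves with four replicates per concentration.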

Streptococcus pyogenes = assay: Antibacterial activity against Streptococcus pyogenes isolates by CLSI method; assay type: functional
[15] = target: T1, DNA gyrase (Staphylococcus aureus) (UniProt P0A0K8+P20831); assay: Inhibition of Staphylococcus aureus DNA Gyrase assessed as reduction in supercoiling pBR322 DNA by measuring induction of single strand breaks at 100 uM by ethidium bromide staining based agarose gel electrophoresis; assay type: protein-complex assay
[16] = target: T1, DNA gyrase (Staphylococcus aureus); assay: Inhibition of Staphylococcus aureus DNA Gyrase assessed as reduction in supercoiling pBR322 DNA by measuring induction of double strand breaks at 200 uM by ethidium bromide staining based agarose gel electrophoresis; assay type: protein-complex assay

Sequence of Voltage-gated inwardly rectifying potassium channel KCNH2 (Q12809 whole entry): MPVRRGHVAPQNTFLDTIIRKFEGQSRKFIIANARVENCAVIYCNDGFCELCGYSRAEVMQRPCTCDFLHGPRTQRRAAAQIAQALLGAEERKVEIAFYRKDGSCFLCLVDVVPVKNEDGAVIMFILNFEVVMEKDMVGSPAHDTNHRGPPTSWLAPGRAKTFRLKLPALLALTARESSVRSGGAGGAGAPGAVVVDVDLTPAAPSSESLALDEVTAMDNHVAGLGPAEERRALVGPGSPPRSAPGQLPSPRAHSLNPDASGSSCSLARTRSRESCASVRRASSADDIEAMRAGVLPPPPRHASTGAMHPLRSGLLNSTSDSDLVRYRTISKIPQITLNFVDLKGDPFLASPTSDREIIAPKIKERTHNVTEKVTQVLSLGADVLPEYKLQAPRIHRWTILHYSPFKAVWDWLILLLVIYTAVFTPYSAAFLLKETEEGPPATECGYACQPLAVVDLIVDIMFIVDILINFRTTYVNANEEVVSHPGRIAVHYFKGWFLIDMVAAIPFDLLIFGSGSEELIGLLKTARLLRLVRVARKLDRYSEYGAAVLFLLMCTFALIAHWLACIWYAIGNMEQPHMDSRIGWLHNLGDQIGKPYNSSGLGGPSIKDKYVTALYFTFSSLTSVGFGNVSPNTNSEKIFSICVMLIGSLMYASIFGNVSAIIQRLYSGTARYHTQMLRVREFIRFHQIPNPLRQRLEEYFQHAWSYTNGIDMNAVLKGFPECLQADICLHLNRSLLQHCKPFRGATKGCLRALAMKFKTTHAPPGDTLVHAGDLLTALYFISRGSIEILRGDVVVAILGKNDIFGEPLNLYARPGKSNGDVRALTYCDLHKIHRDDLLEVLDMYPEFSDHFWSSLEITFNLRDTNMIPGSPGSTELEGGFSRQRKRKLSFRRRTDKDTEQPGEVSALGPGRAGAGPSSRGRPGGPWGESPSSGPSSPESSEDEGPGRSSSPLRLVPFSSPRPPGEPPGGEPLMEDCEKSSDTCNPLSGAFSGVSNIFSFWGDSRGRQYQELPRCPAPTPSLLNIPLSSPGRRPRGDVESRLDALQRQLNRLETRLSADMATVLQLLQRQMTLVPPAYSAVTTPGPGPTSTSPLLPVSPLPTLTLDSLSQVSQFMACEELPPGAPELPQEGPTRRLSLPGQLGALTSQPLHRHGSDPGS

Structure (SMILES) | Ratio IC50 (Staphylococcus aureus [3]) | MIC (Staphylococcus aureus [4]) [µg/mL] | Ratio IC50 (Staphylococcus aureus [5]) | pIC50 (DNA gyrase [6]) | pIC50 (Topoisomerase IV) | pIC50 (DNA gyrase [7]) | MIC (Staphylococcus aureus [8]) [µg/mL] | MIC (Staphylococcus aureus [9]) [µg/mL] | MIC (Staphylococcus aureus [10]) [µg/mL] | MIC (Staphylococcus aureus [11]) [µg/mL] | further results
COc1ccc2nccc(CCN3CCC(NCc4ccc5c(c4)OCCO5)CC3)c2c1 | – | – | – | – | – | – | – | – | – | – | half-life at 2 µM [1]: 2.81 min; intrinsic clearance (CLint) [2]: 1940 µL/min/mg
COc1ccc2ccc(F)c(C[C@H](O)[C@H]3OC[C@H](NCc4cc5c(nn4)OCCS5)CO3)c2n1 | 99 | 0.5 (≈ 1.02 µM) | 39 | 4.92 | 5.34 | 6.92 | 4 (≈ 8.19 µM) | 0.25 (≈ 0.512 µM) | 0.5 (≈ 1.02 µM) | 0.25 (≈ 0.512 µM) | –
COc1ccc2ncc(F)c(C(O)C[C@H]3OC[C@H](NCc4ccc5c(n4)NC(=O)CO5)CO3)c2c1 (mixture of isomers) | – | ≤ 0.5 | – | – | 5.59 | 6.28 | 4 (≈ 8.26 µM) | 0.5 (≈ 1.03 µM) | 0.25 (≈ 0.516 µM) | 0.5 (≈ 1.03 µM) | IC50 (K562; k562): Not Active; pIC50 [12]: < 4.30
COc1ccc2ncc(F)c(C[C@H](O)[C@H]3OC[C@H](NCc4ccc5c(c4)OCCO5)CO3)c2n1 | – | 0.125 (≈ 0.265 µM) | – | 5.57 | 6.42 | 7.22 | 4 (≈ 8.48 µM) | 0.125 (≈ 0.265 µM) | 0.125 (≈ 0.265 µM) | 0.125 (≈ 0.265 µM) | MIC50 (Enterococcus sp.): 0.06 µg/mL (≈ 0.127 µM); MIC50 (Bacillus anthracis): 1 µg/mL (≈ 2.12 µM); MIC90 (Bacillus anthracis): 4 µg/mL (≈ 8.48 µM); MIC50 (Acinetobacter baumannii): 16 µg/mL (≈ 33.9 µM); MIC50 (Streptococcus pneumoniae): 0.5 µg/mL (≈ 1.06 µM); pIC50 [12]: 4.52; MIC50 (Staphylococcus aureus [13]): 0.06 µg/mL (≈ 0.127 µM)
COc1ccc2ncc(F)c(CC[C@H]3OC[C@H](NCc4ccc5c(c4)OCCO5)CO3)c2n1 | – | – | – | – | – | – | – | – | – | – | half-life at 2 µM [1]: 2.43 min; pIC50 [14]: 4.64; intrinsic clearance (CLint) [2]: 2240 µL/min/mg
COc1ccc2ncc(F)c(C[C@H](O)[C@H]3OC[C@H](NCc4cc5c(cn4)OCCO5)CO3)c2n1 | – | 0.25 (≈ 0.529 µM) | – | 4.89 | 5.89 | 7.41 | 4 (≈ 8.47 µM) | 0.125 (≈ 0.265 µM) | ≤ 0.25 | 0.125 (≈ 0.265 µM) | MIC50 (Enterococcus sp.): 0.12 µg/mL (≈ 0.254 µM); MIC50 (Bacillus anthracis): 2 µg/mL (≈ 4.23 µM); MIC90 (Bacillus anthracis): 8 µg/mL (≈ 16.9 µM); MIC50 (Acinetobacter baumannii): 64 µg/mL (≈ 135 µM); MIC50 (Streptococcus pneumoniae): 0.5 µg/mL (≈ 1.06 µM); pIC50 [12]: 3.84; MIC50 (Staphylococcus aureus [13]): 0.25 µg/mL (≈ 0.529 µM)
C[C@H]1COc2c(N3CCN(C)CC3)c(F)cc3c(=O)c(C(=O)O)cn1c23.C[C@H]1COc2c(N3CCN(C)CC3)c(F)cc3c(=O)c(C(=O)O)cn1c23.O [LEVOFLOXACIN] | – | – | – | – | – | – | – | – | – | – | MIC50 (Streptococcus pyogenes): 8 µg/mL; MIC90 (Streptococcus pyogenes): 64 µg/mL
COc1ccc2ncc(F)c(C[C@H](O)[C@H]3OC[C@H](NCc4cnc5c(n4)OCCO5)CO3)c2n1 | 80 | 1 (≈ 2.11 µM) | 52 | 4.54 | 4.72 | 6.44 | 8 (≈ 16.9 µM) | 0.25 (≈ 0.528 µM) | 1 (≈ 2.11 µM) | 0.125 (≈ 0.264 µM) | –
COc1ccc2ncc(F)c(C(O)C[C@H]3OC[C@H](NCc4ccc5c(n4)NC(=O)CS5)CO3)c2c1 (mixture of isomers) | – | ≤ 0.25 | – | – | 5.82 | 6.48 | 4 (≈ 7.99 µM) | 0.25 (≈ 0.499 µM) | 0.25 (≈ 0.499 µM) | 0.5 (≈ 0.999 µM) | pIC50 (K562): 4.25; pIC50 [12]: < 4.30
O=c1ccc2ncc(=O)n3c2n1C[C@H]3CN1CCC(NCc2cc3c(cn2)OCCC3)CC1 [GEPOTIDACIN] | – | 0.25 (≈ 0.557 µM) | – | – | – | – | 8 (≈ 17.8 µM) | 0.25 (≈ 0.557 µM) | 0.25 (≈ 0.557 µM) | 0.25 (≈ 0.557 µM) | Activity [15]: Active; Activity [16]: Active
COc1ccc2ncc(F)c(C[C@H](O)[C@H]3OC[C@H](NCc4cc5c(nn4)OCCS5)CO3)c2c1 | 336 | 0.5 (≈ 1.02 µM) | 87 | 4.72 | 5.32 | 7.25 | 8 (≈ 16.4 µM) | 0.25 (≈ 0.512 µM) | 0.5 (≈ 1.02 µM) | 0.25 (≈ 0.512 µM) | MIC50 (Enterococcus sp.): 0.25 µg/mL (≈ 0.512 µM); MIC50 (Acinetobacter baumannii): > 64 µg/mL; MIC50 (Streptococcus pneumoniae): 1 µg/mL (≈ 2.05 µM); MIC50 (Staphylococcus aureus [13]): 0.5 µg/mL (≈ 1.02 µM)
O=C(O)c1cn(C2CC2)c2cc(N3CCNCC3)c(F)cc2c1=O | – | – | – | – | – | – | – | – | – | – | Activity [15]: Active; Activity [16]: Active
COc1ccc2ncc(F)c(C(O)C[C@H]3OC[C@H](NCc4ccc5c(n4)NC(=O)CS5)CO3)c2n1 (mixture of isomers) | – | ≤ 0.25 | – | – | 5.55 | 7.27 | 2 (≈ 3.99 µM) | ≤ 0.25 | 0.125 (≈ 0.249 µM) | 0.25 (≈ 0.498 µM) | pIC50 (K562): 4.28; pIC50 [12]: < 4.30
COc1ccc2ncc(F)c(C[C@H](O)[C@H]3OC[C@H](NCc4cc5c(nn4)OCCO5)CO3)c2c1 | 60 | 2 (≈ 4.23 µM) | 10 | 4.29 | 5.07 | 6.08 | 16 (≈ 33.9 µM) | 1 (≈ 2.12 µM) | 2 (≈ 4.23 µM) | 0.5 (≈ 1.06 µM) | –
COc1ccc2ncc(F)c(C[C@H](O)[C@H]3OC[C@H](NCc4cc5c(cn4)OCO5)CO3)c2n1 | 86 | 1 (≈ 2.18 µM) | 22 | 4.14 | 4.74 | 6.07 | > 8 | 0.5 (≈ 1.09 µM) | 1 (≈ 2.18 µM) | 0.5 (≈ 1.09 µM) | –
COc1ccc2ncc(F)c(C[C@H](O)[C@H]3OC[C@H](NCc4ccc5c(c4)OCCO5)CO3)c2c1 | 72 | 0.125 (≈ 0.266 µM) | 73 | 5.66 | 5.64 | 7.51 | 4 (≈ 8.5 µM) | 0.125 (≈ 0.266 µM) | 0.125 (≈ 0.266 µM) | 0.25 (≈ 0.531 µM) | MIC50 (Enterococcus sp.): 0.06 µg/mL (≈ 0.128 µM); MIC50 (Acinetobacter baumannii): 64 µg/mL (≈ 136 µM); MIC50 (Streptococcus pneumoniae): 1 µg/mL (≈ 2.13 µM); MIC50 (Staphylococcus aureus [13]): 0.06 µg/mL (≈ 0.128 µM)
COc1ccc2nccc(CCN3CCC(NCc4cc5c(cn4)OCCO5)CC3)c2c1 | – | – | – | – | – | – | – | – | – | – | half-life at 2 µM [1]: 2.54 min; intrinsic clearance (CLint) [2]: 2150 µL/min/mg
